Source: ChEMBL document CHEMBL4196145, “Antitumor Activity of Diterpenoids from Jatropha gossypiifolia: Cell Cycle Arrest and Apoptosis-Inducing Activity in RKO Colon Cancer Cells” (J Nat Prod, 2018)
Active and inactive are the calls of the source. The calls are words filed in the database; no cut-off is given here.

Experiments:
[1] = tested on: RKO; experiment: Growth inhibition of human RKO cells after 48 hrs by CCK-8 assay; type: functional, cell-based
Procedure, shortened: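 CCK-8 (WST-8) was then added for 1 h at 37 °C and optical density read at 450 nm. Survival was expressed relative to untreated control wells and IC50 calculated. Three independent experiments.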

[2] = tested on: LoVo; experiment: Growth inhibition of human LoVo cells after 48 hrs by CCK-8 assay; type: functional, cell-based
[3] = tested on: RKO; experiment: Induction of apoptosis in human RKO cells at 5.2 uM after 24 hrs by DAPI staining based fluorescence microscopy; type: functional, cell-based
[4] = tested on: RKO; experiment: Induction of apoptosis in human RKO cells assessed as nuclear condensation at 2.6 to 5.2 uM after 24 hrs by DAPI staining based fluorescence microscopy; type: functional, cell-based
[5] = tested on: RKO; experiment: Induction of apoptosis in human RKO cells assessed as nuclear fragmentation at 2.6 to 5.2 uM after 24 hrs by DAPI staining based fluorescence microscopy; type: functional, cell-based
[6] = tested on: RKO; experiment: Antimigratory activity against human RKO cells at 2.6 to 5.2 uM after 48 hrs by wound healing based inverted microscopy; type: functional, cell-based
Procedure, shortened: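 Scratch-wound assay. RKO monolayers above 90% confluence were scratched with a sterile pipette tip and debris rinsed off with PBS. Cells were then kept in MEM with 2% FBS at 37 °C with compound, DMSO vehicle or 5-FU. Wounds were photographed by inverted microscopy at 0 and 48 h, and scratch area was compared with the original wound.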

[7] = tested on: RKO; experiment: Cell cycle arrest in human RKO cells assessed as accumulation at G1 phase at 2.6 uM after 24 hrs by propidium iodide staining based flow cytometry (reference value: 51.13%); type: functional
[8] = tested on: RKO; experiment: Cell cycle arrest in human RKO cells assessed as accumulation at G2/M phase at 2.6 uM after 24 hrs by propidium iodide staining based flow cytometry (reference value: 10.97%); type: functional
[9] = tested on: RKO; experiment: Cell cycle arrest in human RKO cells assessed as accumulation at S phase at 2.6 uM after 24 hrs by propidium iodide staining based flow cytometry (reference value: 37.89%); type: functional
[10] = tested on: RKO; experiment: Cell cycle arrest in human RKO cells assessed as accumulation at G1 phase at 5.2 uM after 24 hrs by propidium iodide staining based flow cytometry (reference value: 51.13%); type: functional
[11] = tested on: RKO; experiment: Cell cycle arrest in human RKO cells assessed as accumulation at G2/M phase at 5.2 uM after 24 hrs by propidium iodide staining based flow cytometry (reference value: 10.97%); type: functional
[12] = tested on: RKO; experiment: Cell cycle arrest in human RKO cells assessed as accumulation at S phase at 5.2 uM after 24 hrs by propidium iodide staining based flow cytometry (reference value: 37.89%); type: functional
[13] = tested on: RKO; experiment: Induction of apoptosis in human RKO cells assessed as viable cells at 2.6 uM after 24 hrs by annexin V-FITC/propidium iodide staining based flow cytometry (reference value: 94.1%); type: functional; details: read-out: Activity
Procedure, shortened: (§1)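 Annexin V-FITC/PI kit assay. RKO cells were treated for 24 h at 37 °C with compound, DMSO or 5-FU, collected and washed twice with PBS. They were resuspended in binding buffer and stained with annexin V-FITC and PI for 20 min at 37 °C in the dark. Flow cytometry was run immediately, with viable, early/late apoptotic and necrotic fractions read.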

[14] = tested on: RKO; experiment: Induction of apoptosis in human RKO cells assessed as early apoptotic cells at 2.6 uM after 24 hrs by annexin V-FITC/propidium iodide staining based flow cytometry (reference value: 1.98%); type: functional; procedure, shortened: as §1
[15] = tested on: RKO; experiment: Induction of apoptosis in human RKO cells assessed as late apoptotic cells at 2.6 uM after 24 hrs by annexin V-FITC/propidium iodide staining based flow cytometry (reference value: 3.91%); type: functional; procedure, shortened: as §1
[16] = tested on: RKO; experiment: Induction of apoptosis in human RKO cells assessed as necrotic cells at 2.6 uM after 24 hrs by annexin V-FITC/propidium iodide staining based flow cytometry (reference value: 0.035%); type: functional; procedure, shortened: as §1
[17] = tested on: RKO; experiment: Induction of apoptosis in human RKO cells assessed as viable cells at 5.2 uM after 24 hrs by annexin V-FITC/propidium iodide staining based flow cytometry (reference value: 94.1%); type: functional; details: read-out: Activity; procedure, shortened: as §1
[18] = tested on: RKO; experiment: Induction of apoptosis in human RKO cells assessed as early apoptotic cells at 5.2 uM after 24 hrs by annexin V-FITC/propidium iodide staining based flow cytometry (reference value: 1.98%); type: functional; procedure, shortened: as §1
[19] = tested on: RKO; experiment: Induction of apoptosis in human RKO cells assessed as late apoptotic cells at 5.2 uM after 24 hrs by annexin V-FITC/propidium iodide staining based flow cytometry (reference value: 3.91%); type: functional; procedure, shortened: as §1
[20] = tested on: RKO; experiment: Induction of apoptosis in human RKO cells assessed as necrotic cells at 5.2 uM after 24 hrs by annexin V-FITC/propidium iodide staining based flow cytometry (reference value: 0.035%); type: functional; procedure, shortened: as §1
[21] = tested on: RKO; experiment: Induction of apoptosis in human RKO cells after 24 hrs by annexin V-FITC/propidium iodide staining based flow cytometry; type: functional, cell-based; procedure, shortened: as §1

Which results are given for C/C1=C/C2=C(C[C@H](C)C2)C(=O)[C@@]2(C)C(=O)CC(C)(C)[C@@H]2CC1=O?
growth inhibition (GI) [1]: inactive; growth inhibition (GI) [2]: inactive

C=C(C)[C@@H]1/C=C/[C@@H](C)C(=O)[C@H]2C[C@@H](C)[C@@H](OC(C)=O)[C@H]2/C=C(/C)C(=O)C1 was tested. Which “growth inhibition (GI)” value [1] did it give?
Its value is “inactive”.

What about the “growth inhibition (GI)” value [2] of the same compound?
Its value is “inactive”.

For CC(=O)O[C@H]1/C2=C/[C@@H](C)C(=O)C[C@H]3[C@@H](/C=C(\C)C(=O)[C@H]2C[C@H]1C)C3(C)C, which “growth inhibition (GI)” value [1] is on record?
Its value is “inactive”.

And the “growth inhibition (GI)” value [2]?
Its value is “inactive”.

Which “growth inhibition (GI)” value [1] does the source give for C=C(C)[C@@H]1/C=C/[C@@H](C)C(=O)[C@H]2C[C@@H](C)[C@@H](OC(C)=O)/C2=C/[C@](C)(O)C(=O)C1 here?
Its value is “inactive”.

And the “growth inhibition (GI)” value [2]?
Its value is “inactive”.

For CC(=O)O[C@H]1/C2=C/[C@@H](C)C(=O)C[C@H]3[C@@H](C[C@@H](C)C(=O)[C@H]2C[C@H]1C)C3(C)C, which “growth inhibition (GI)” value [1] is on record?
The value was “inactive”.

And the “growth inhibition (GI)” value [2]?
The value was “inactive”.

CC1=C2CC(C)(C)/C=C/C(=O)/C(C)=C\C3=C[C@H](C)C[C@]3(O2)C1=O [JATROPHONE] was tested. Which IC50 [1] did it give?
The IC50 was 8 µM.

What about the IC50 [2] of the same compound?
Its IC50 is 18.6 µM.

For CC(=O)O[C@H]1/C2=C/[C@@H](C)C(=O)C[C@H]3[C@@H](/C=C(\C)C(=O)[C@@]2(O)C[C@H]1C)C3(C)C, which “growth inhibition (GI)” value [1] is on record?
The value was “inactive”.

What about the “growth inhibition (GI)” value [2] of the same compound?
Its value is “inactive”.

How did the IC50 [1] turn out when C=C1CC[C@@H](C(=C)C)[C@@H]2C=C(C)C(=O)C3=C(C(=O)[C@@H](C)[C@H]3O)[C@@H]12 was run?
Its IC50 is 2.6 µM.

And the IC50 [2]?
Its IC50 is 14.5 µM.

And the Activity [3]?
Its Activity is “Active”.

And the Activity [4]?
The Activity was “Active”.

What about the Activity [5] of the same compound?
Its Activity is “Active”.

And the Activity [6]?
The Activity was “Active”.

And the Activity [7]?
Its Activity is 44.03%.

What about the Activity [8] of the same compound?
Its Activity is 18.3%.

And the Activity [9]?
Its Activity is 37.68%.

What about the Activity [10] of the same compound?
Its Activity is 36.06%.

What about the Activity [11] of the same compound?
The Activity was 25.76%.

What about the Activity [12] of the same compound?
Its Activity is 38.18%.

What about the viability at 2.6 µM [13] of the same compound?
Its viability at 2.6 µM is 59.9%.

And the Activity [14]?
Its Activity is 12.1%.

What about the Activity [15] of the same compound?
The Activity was 27.6%.

And the Activity [16]?
The Activity was 0.404%.

And the viability at 5.2 µM [17]?
Its viability at 5.2 µM is 9.5%.

What about the Activity [18] of the same compound?
The Activity was 21.5%.

And the Activity [19]?
The Activity was 68.2%.

And the Activity [20]?
The Activity was 0.811%.

What about the Activity [21] of the same compound?
The Activity was “Dose-dependent effect”.
